Assay results taken from PubChem BioAssay.
Active and inactive are the calls of the source. Unless noted, no stated cut-off is given here; in the data, active means inhibition above about 30%; inactive means the rest.

Key:
[1] = SK-BR-3 cell growth inhibitors, pilot screen, 24 h, human (AID 572;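 active means viability at or below 10% of carrier control in both of two separate runs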;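 further: compound exposure lasted between 18 and 24 h rather than exactly 24 h; 100% = carrier-treated control wells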); settings: SK-BR-3 viability, CellTiter-Glo luminescence, at 10 µM, stronger effect = lower value
[2] = HUVEC growth inhibition – cell-based, human, primary screen (AID 575;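 active means viability at or below 30% in both replicate assays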;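 further: 100% = median of untreated cell wells with 0.1% DMSO on each plate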); settings: HUVEC proliferation, CellTiter-Glo luminescence, 72 h; at 10 µM; stronger effect = lower value
Summary of the method: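 System: primary human umbilical vein endothelial cells; Quantity: 1250 endothelial cells in each well; Buffer or medium: supplemented EBM, 2% fetal bovine serum; Doses: one dose, 10 µM final, 0.1% DMSO; Incubation: 72 h compound incubation; Technique: ATP-based CellTiter-Glo luminescent read; Evaluation: percent of median DMSO-control luminescence; Controls: vehicle and MePR control wells.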

[3] = growth inhibitors of H69AR lung tumor, primary screen, human, duplicate replicates (AID 580;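 active means viability at or under a set limit in both replicates, limit being median viability minus 3 SD, cut at about 48% in these data, passing the limit was not always enough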;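 further: 100% = mean luminescence of untreated wells and 0% = no signal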); settings: H69AR lung tumor cells viability, ATP luminescence, 72 h; at 10 µM; stronger effect = lower value
[4] = reversal of MRP1-mediated doxorubicin resistance, pilot screen, H69AR cells, doxorubicin co-treatment (AID 601;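 active means viability loss from added drug above about 55%, and viability with drug at most 40%, in both replicates, limit read from the data, passing the limit was not always enough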); settings: CellTiter-Glo, 72 h, at 10 µM; for differential viability (reversal): stronger effect = higher value
[5] = 384-well plate pilot, post-Golgi transport modulator project, inhibition of yeast transport mutant growth (AID 636; in the data active means inhibition above about 31%); settings: absorbance 615 nm, about 18 h, stronger effect = higher value
[6] = growth suppression of yeast trafficking mutant, preliminary HTS, modulators of trafficking downstream of Golgi apparatus project, 1536-format plate, OD 615 nm (AID 637); settings: yeast transport mutant growth, absorbance 615 nm, 18 h; stronger effect = higher value
[7] = H69AR cells + 2 uM doxorubicin, measured here: viability with 2 uM doxorubicin, stronger effect = lower value
[8] = H69AR cells, compound alone cytotoxicity

Row | SMILES | viability [1] | viability [2] | viability [3] | differential viability (reversal) ([4]; H69AR cells + 2 uM doxorubicin) | viability [4, 7] [%] | viability [4, 8] [%] | inhibition [5] | inhibition [6]
1 | CN(C)C(=O)COc1ccc2cc(-c3ccccc3)c(=O)oc2c1 | 93% (inactive) | 98.1% (inactive) | 90.7% (inactive) | -2.2% (inactive) | 92.9 | 90.7 | -7.12% (inactive) | -4.18% (inactive)
2 | COCCCNC(=O)C1CCN(C(=O)Nc2ccc(Cl)cc2)CC1 | 131% (inactive) | 92.2% (inactive) | 99% (inactive) | 11.6% (inactive) | 87.4 | 99 | -1.04% (inactive) | 1.15% (inactive)
3 | CC1(C)CN=C(N2CCN(c3ncnc4sc5c(c34)CCCC5)CC2)S1 | 72% (inactive) | 54.2% (inactive) | 77.3% (inactive) | -8.36% (inactive) | 85.6 | 77.3 | -1.15% (inactive) | 0.83% (inactive)
4 | N#Cc1c(N)oc(-c2cccs2)c1-c1cccs1 | 107% (inactive) | 107% (inactive) | 95% (inactive) | 1.77% (inactive) | 93.2 | 95 | -6.93% (inactive) | -3.82% (inactive)
5 | COc1ccccc1C(=O)NCC(=O)Nc1ccccc1 | 104% (inactive) | 98.2% (inactive) | 98.5% (inactive) | -1.45% (inactive) | 100 | 98.5 | -8.08% (inactive) | 2.91% (inactive)
6 | COC(=O)c1ccc(CSc2nnnn2Cc2ccccc2)cc1 | 111% (inactive) | 98.6% (inactive) | 86% (inactive) | 0.715% (inactive) | 85.2 | 86 | -4.13% (inactive) | -2.36% (inactive)
7 | CCc1cccc2c3c([nH]c12)C(CC)(CC(=O)O)OCC3 (stereo not drawn) | 113% (inactive) | 72% (inactive) | 100% (inactive) | 1.21% (inactive) | 99.1 | 100 | 1.56% (inactive) | 0.67% (inactive)
8 | COc1ccc(-c2noc(CCCOc3ccccc3)n2)cc1OC | 78% (inactive) | 103% (inactive) | 93.7% (inactive) | -7.4% (inactive) | 101 | 93.7 | -1.92% (inactive) | 4.91% (inactive)
9 | O=C(CN1CCN(c2nc(-c3ccc(F)cc3)cs2)CC1)NCc1ccc2c(c1)OCO2 | 175% (inactive) | 69% (inactive) | 91.2% (inactive) | 15.9% (inactive) | 75.2 | 91.2 | -6.49% (inactive) | 13.5% (inactive)
10 | O=C(CCn1c(=O)oc2ccccc21)N1CCN(c2ccccc2Cl)CC1 | 72% (inactive) | 54.2% (inactive) | 11.2% (active) | -55.1% (inactive) | 66.3 | 11.2 | 7.3% (inactive) | -2% (inactive)
11 | CCCc1cc(N2CCCC2)n2nc(C)c(-c3ccccc3)c2n1 | 64% (inactive) | 94.7% (inactive) | 76.6% (inactive) | -3.64% (inactive) | 80.2 | 76.6 | -4.93% (inactive) | 5.27% (inactive)
12 | CN(C)c1nc(OCCOC(=O)Nc2ccc(Cl)cc2Cl)nc(N(C)C)n1 | 70% (inactive) | 103% (inactive) | 96.3% (inactive) | 16.4% (inactive) | 79.9 | 96.3 | -5.21% (inactive) | 2.91% (inactive)
13 | O=S1(=O)CCC(N=Cc2cc(Br)ccc2O)C1 (stereo not drawn) | 94% (inactive) | 68.9% (inactive) | 78.1% (inactive) | -14.3% (inactive) | 92.4 | 78.1 | -5.62% (inactive) | 2.26% (inactive)
14 | OCCNC1=NCCN1 | 54% (inactive) | 99.5% (inactive) | 96.8% (inactive) | 6.17% (inactive) | 90.7 | 96.8 | -7.4% (inactive) | -0.55% (inactive)
15 | COC(=O)c1cc(Br)c(=O)n(CCc2ccc(F)cc2)c1 | 78% (inactive) | 118% (inactive) | 100% (inactive) | 8.46% (inactive) | 92 | 100 | -5.27% (inactive) | 3.09% (inactive)
16 | COCCN(Cc1cc2cc3c(cc2n2nnnc12)OCO3)C(=O)c1ccccc1F | 94% (inactive) | 113% (inactive) | 101% (inactive) | 2.13% (inactive) | 99.3 | 101 | -6.35% (inactive) | -7.27% (inactive)
17 | O=C(COC(=O)C12CC3CC(CC(C3)C1)C2)NCc1ccco1 | 101% (inactive) | 98.5% (inactive) | 64.6% (inactive) | -21.4% (inactive) | 86 | 64.6 | -4.16% (inactive) | -3.93% (inactive)
18 | COc1cc2c(cc1OC)CN(CC(=O)Nc1cccc(C)c1)CC2 | 117% (inactive) | 90.4% (inactive) | 93.1% (inactive) | 9.21% (inactive) | 83.9 | 93.1 | 0.14% (inactive) | -7.9% (inactive)

Row | SMILES | viability [1] | viability [2] | viability [3] | differential viability (reversal) ([4]; H69AR cells + 2 uM doxorubicin) | viability [4, 7] [%] | viability [4, 8] [%] | inhibition [5] | inhibition [6]
19 | Cc1nnc(SCCn2c(Br)nc3c2c(=O)n(C)c(=O)n3C)s1 | 95% (inactive) | 106% (inactive) | 98.2% (inactive) | 0.705% (inactive) | 97.5 | 98.2 | -1.76% (inactive) | -5.09% (inactive)
20 | CCN(CC)S(=O)(=O)c1ccc(F)c(C(=O)NCCC(C)C)c1 | 82% (inactive) | 95% (inactive) | 90.9% (inactive) | 6.46% (inactive) | 84.4 | 90.9 | -0.54% (inactive) | -2.73% (inactive)
21 | COc1ccccc1NC(=O)C(C)NS(=O)(=O)c1ccc(F)cc1 (stereo not drawn) | 141% (inactive) | 89.5% (inactive) | 89.2% (inactive) | 0.595% (inactive) | 88.6 | 89.2 | -5.58% (inactive) | 0% (inactive)
22 | N/C(=N/O)c1nc(N2CCCCC2)nc(N2CCCCC2)n1 | 115% (inactive) | 80.5% (inactive) | 94.9% (inactive) | -0.21% (inactive) | 95.1 | 94.9 | -0.65% (inactive) | -0.98% (inactive)
23 | CC(C)C(=O)N1CCN(c2nc(-c3ccccc3)c3c(c2C#N)CCCC3)CC1 | 103% (inactive) | 74.5% (inactive) | 89.2% (inactive) | 11.5% (inactive) | 77.7 | 89.2 | 8.51% (inactive) | 5.09% (inactive)
24 | CC1(C)CC(=O)C2=C(C1)N(CC1CCCO1)C(=O)C2(O)C(F)(F)F (stereo not drawn) | 98% (inactive) | 97.5% (inactive) | 101% (inactive) | 3.08% (inactive) | 97.7 | 101 | -5.95% (inactive) | -6.36% (inactive)
25 | CCOC(=O)N1CCC(NC(=O)Cn2ncc3c4ccccc4n(C)c3c2=O)CC1 | 114% (inactive) | 116% (inactive) | 97.5% (inactive) | -7.6% (inactive) | 105 | 97.5 | -7.43% (inactive) | -3.27% (inactive)
26 | Cc1ccc(C2C(C(=O)c3sc(C)nc3C)=C(O)C(=O)N2CCN(C)C)o1 (stereo not drawn) | 93% (inactive) | 114% (inactive) | 103% (inactive) | 3.58% (inactive) | 99.1 | 103 | -3.65% (inactive) | 0% (inactive)
27 | Cc1ccc(N(CC(O)CN2CCCC2)S(=O)(=O)c2ccc(C)cc2)cc1 (stereo not drawn) | 132% (inactive) | 103% (inactive) | 86.9% (inactive) | -1.29% (inactive) | 88.2 | 86.9 | -5.21% (inactive) | -1.94% (inactive)
28 | CC1CN(C(=O)CSc2nnc(-c3ccc(Cl)cc3)n2C)CC(C)O1 (stereo not drawn) | 78% (inactive) | 110% (inactive) | 99.5% (inactive) | 5.23% (inactive) | 94.2 | 99.5 | -6.08% (inactive) | 2.91% (inactive)
29 | COc1ccc(-c2nnc(SCC(=O)Nc3sc4c(c3C#N)CCC4)n2CC2CCCO2)cc1 (stereo not drawn) | 89% (inactive) | 97% (inactive) | 93.8% (inactive) | 19.5% (inactive) | 74.4 | 93.8 | 2.43% (inactive) | -1.43% (inactive)
30 | O=C1NC(c2cccnc2)C(C(=O)c2cccs2)C(O)(C(F)(F)F)N1 (stereo not drawn) | 116% (inactive) | 113% (inactive) | 103% (inactive) | 4.9% (inactive) | 97.7 | 103 | -0.27% (inactive) | -0.18% (inactive)
31 | CCN1C(=O)C2(C(C#N)=C(N)Oc3n[nH]c(C(C)C)c32)c2ccccc21 (stereo not drawn) | 113% (inactive) | 103% (inactive) | 89.2% (inactive) | -1.03% (inactive) | 90.2 | 89.2 | -8.9% (inactive) | -0.81% (inactive)
32 | CN(C(=O)Cn1c(=O)n(CCCCC(=O)NC2CCCC2)c(=O)c2ccccc21)C1CCCCC1 | 106% (inactive) | 63.2% (inactive) | 93% (inactive) | 12.2% (inactive) | 80.9 | 93 | -2.73% (inactive) | 5.08% (inactive)
33 | COc1cc(C(=O)N(C)c2nnc(-c3cccnc3)s2)cc(OC)c1OC | 123% (inactive) | 89.6% (inactive) | 82.7% (inactive) | -8.95% (inactive) | 91.6 | 82.7 | -2.05% (inactive) | 17.4% (inactive)
34 | O=C(c1csc2ccccc12)n1cccn1 | 117% (inactive) | 89.7% (inactive) | 93% (inactive) | 6.73% (inactive) | 86.3 | 93 | -12.3% (inactive) | -1.29% (inactive)
35 | CC1=C(C(=O)N2CCOCC2)C(c2ccccc2F)C2=C(CCCC2=O)N1 (stereo not drawn) | 110% (inactive) | 104% (inactive) | 98.8% (inactive) | -2.68% (inactive) | 101 | 98.8 | -2.88% (inactive) | 0.91% (inactive)
36 | Nc1ccc(S(=O)(=O)c2ccc(N)cc2)cc1 | 95% (inactive) | 85.9% (inactive) | 106% (inactive) | 19.4% (inactive) | 87.1 | 106 | -2.21% (inactive) | 5.17% (inactive)
